# Screening results as filed in PubChem BioAssay.
# LYPLA1 counter: blocks human lysophospholipase 1, a PME1 counter-screen; recombinant LYPLA1, FP-Rh probe fluorescence polarization; inhibition, % at 5.9 µM; hit rate 0.16% among 320,000;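 active = inhibition above the mean of all tested compounds plus 3 SD, set per campaign, cut at about 14% in these data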;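 also: inhibitors block serine hydrolase probe labeling of LYPLA1 so polarization falls; 0% = enzyme with DMSO and 100% = wells lacking LYPLA1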
# proCasp3 act: procaspase-3 (human) activation; P42574; hit rate 0.11% among 330,000; activation, % at 8.5 µM; recombinant procaspase-3 D3A, Ac-DEVD-pNA absorbance 405 nm; AID 463141;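 active = activation above the mean of all tested compounds plus 3 SD, cut at about 21% in these data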;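 also: 0% = DMSO alone and 100% = DMSO wells spiked with extra 5 µM PC-3 D3A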
#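 Technique: 405 nm absorbance of p-nitroaniline, reads at 0 and 120 min; Test system: Procaspase-3 D3A mutant; Incubation: 1 h enzyme-compound preincubation, then 2 h substrate reaction, 25 °C; Repeats: singlicate, each compound tested once; Benchmarks: low control DMSO wells, high control DMSO plus 5 µM PC-3 D3A.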
# LYPLA2 counter: LYPLA2 (human) inhibition in PME1 counter-screen | AID 2177 | inhibition, % at 5.9 µM | recombinant LYPLA2, FP-Rh probe fluorescence polarization | hit rate 0.38% among 320,000;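 active = inhibition above the screen-wide mean plus 3 SD, limit set per campaign, cut at about 26% in these data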;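 also: 0% = LYPLA2 with DMSO and 100% = wells lacking LYPLA2 enzyme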
# PREPL inhibitor: human PREPL enzyme inhibition; recombinant PREPL, fluorescence polarization activity-based probe; Q4J6C6; hit rate 0.68% among 320,000; inhibition, % at 5.96 µM;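 also: 0% = enzyme with DMSO and 100% = wells lacking enzyme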
# Target sequence (Q4J6C6 whole entry, looked up): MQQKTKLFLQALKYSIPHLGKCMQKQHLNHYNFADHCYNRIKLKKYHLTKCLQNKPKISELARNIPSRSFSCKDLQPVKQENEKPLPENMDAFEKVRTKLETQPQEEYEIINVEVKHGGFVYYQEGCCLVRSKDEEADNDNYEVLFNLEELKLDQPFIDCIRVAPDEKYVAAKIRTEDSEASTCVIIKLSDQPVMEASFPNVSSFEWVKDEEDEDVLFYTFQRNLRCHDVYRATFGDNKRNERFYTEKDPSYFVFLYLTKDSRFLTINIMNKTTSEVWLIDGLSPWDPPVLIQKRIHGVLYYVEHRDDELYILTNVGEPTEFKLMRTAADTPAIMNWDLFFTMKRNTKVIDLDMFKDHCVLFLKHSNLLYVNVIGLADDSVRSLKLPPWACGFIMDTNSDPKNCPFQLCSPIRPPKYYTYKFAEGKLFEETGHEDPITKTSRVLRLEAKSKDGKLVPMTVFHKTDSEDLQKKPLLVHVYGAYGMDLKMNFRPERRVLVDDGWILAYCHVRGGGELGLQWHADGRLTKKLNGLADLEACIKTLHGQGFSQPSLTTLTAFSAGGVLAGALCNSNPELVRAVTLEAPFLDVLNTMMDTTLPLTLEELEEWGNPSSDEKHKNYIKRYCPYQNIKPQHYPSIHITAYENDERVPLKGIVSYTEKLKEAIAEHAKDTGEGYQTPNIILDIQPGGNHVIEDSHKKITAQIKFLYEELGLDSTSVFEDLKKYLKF
# proCasp7 act: activates human procaspase-7, counter-screen for procaspase-3 activators. recombinant procaspase-7, Ac-DEVD-pNA absorbance 405 nm; D23A/D198A/D206A triple mutant, cannot self-cleave; scale: DMSO 0, 5 µM enzyme 100. hit rate 0.093% among 330,000. P55210. activation, % at 8.5 µM;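 active = percent activation above the screen-wide mean plus 3 SD, cut at about 25% in these data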
#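 System: Procaspase-7 triple mutant (PC-7 D3A); measure: % activation from two-timepoint absorbance difference, scaled to controls; times: 1 h compound preincubation, 2 h substrate cleavage, 25 °C; also added: Ac-DEVD-pNA substrate, 400 µM as added; measured by: Epi-absorbance of released pNA at 405 nm, two timepoints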
# PREPL confirm: confirmation of human PREPL enzyme inhibitors | shares compounds with PREPL inhibitor | recombinant PREPL, fluorescence polarization activity probe | inhibition, % at 5.96 µM | hit rate 67% among 2,000 | AID 2803;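 also: 0% = protein with DMSO and 100% = wells lacking protein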
# * hit, by the source's call; . = no result shown. This is a sample that favours compounds with a hit; in the whole collection about 1% have one here. Rule as the data show it, unless noted: active = inhibition above about 43%; inactive = the rest.
SMILES,LYPLA1 counter,proCasp3 act,LYPLA2 counter,PREPL inhibitor,proCasp7 act,PREPL confirm
COC(=O)/C(C#N)=C/c1c(N2CCN(c3ccc(OC)cc3)CC2)nc2c(C)cccn2c1=O,4.5,-9.4,4.2,48.2*,-22.7,45.9*
CN1CCCC1CCNc1ccc2sc3ccccc3c(=O)c2c1 (stereo not given),4.5,-1.4,1.4,50.9*,7.8,47.8*
S=C1CCC(c2ccc(Cl)cc2)=NN1c1ccccc1,0.7,1.6,6.1,-17.3,5.6,.
CCc1ccc(CNc2ccc3c(c2)ncn3CC)cc1,3.7,1.3,10.5,31.7,-3.7,.
COc1ccc(S(=O)(=O)N2CCCCC2)cc1NC(=O)c1cnc(C)cn1,1.6,5.8,5.7,14.4,1.3,.
CCS(=O)(=O)C1=NSC2=NC(=O)/C(=C\c3ccc(OC(=O)c4ccco4)c(OC)c3)C(=N)N21,-3.8,1.7,-4.0,53.1*,-2.2,77.1*
O=C(COC(=O)c1ccc(C(F)(F)F)cc1)Nc1cccc(S(=O)(=O)NC2=NCCCCC2)c1,.,-0.7,.,46.0*,15.1,41.6
CCOc1ccc(NCc2nc3ccccc3n2CCOc2ccccc2)cc1,0.1,-6.4,3.3,45.4*,-0.1,44.8*
O=C(C1=C[C@H](c2ccc3c(c2)OCO3)C[C@H](OCc2ccc(CO)cc2)O1)N1CCCCCCC1,-2.4,6.2,-3.0,24.9,15.3,.
C#CCOCCOCCOCCNc1nc(N2CCN(C(=O)C(Cc3ccc(O)cc3)n3cc(C(N)CC(C)C)nn3)CC2)nc(N2CCN(C(=O)C(Cc3cc4ccccc4[nH]3)n3cc(C(N)C(C)CC)nn3)CC2)n1 (stereo not given),-0.9,3.4,9.5,51.2*,0.2,51.4*
CN(C)c1ccc(NC(=O)c2cccc(C(=O)Nc3ccc(N(C)C)cc3)n2)cc1,7.2,-2.8,2.0,72.3*,-3.3,70.5*
O=C(COc1ccccc1F)Nc1ccc2[nH]c(=O)[nH]c2c1,2.3,3.7,6.4,4.6,3.0,.
COc1cc(C#Cc2c(-c3cncn3C)n(C)c3ccc(-c4ccc(CN5CCOCC5)cc4)cc23)cc(OC)c1,.,4.0,.,45.3*,5.2,29.3
CNC(=O)/C(C#N)=C/c1c(N2CCN(c3ccc(OC)cc3)CC2)nc2c(C)cccn2c1=O,1.9,-6.4,7.5,52.2*,-2.0,43.9*
CCC(CO)Oc1cc(NCc2ccc(F)cc2)c2ncn(C(C)C)c2c1 (stereo not given),.,-2.9,.,49.9*,3.7,13.6
c1ccc(-c2cnc(-c3ccccn3)nn2)cc1,5.5,2.2,-0.4,32.7,3.5,.
Cc1cccc(C2=NN(c3ccccc3)[C@@H](C(=O)N3CCOC3=O)[C@@H]2c2ccc(F)cc2)c1,.,-1.4,.,.,-6.0,.
CN(C)c1ccc(N=Cc2ccco2)cc1,-3.0,-0.6,1.8,31.1,-18.0,.
COc1ccc(Nc2nnc(SC(C(=O)Nc3ccc(OC)c(Cl)c3)c3ccccc3)s2)cc1 (stereo not given),-3.5,-5.5,1.7,46.6*,-8.6,42.4
Cc1ccc(C)c(-c2nn(-c3cc(N4CCN(CCO)CC4)ccc3[N+](=O)[O-])c(=O)c3ccccc23)c1,-1.7,-7.2,1.8,62.3*,-11.0,56.8*
COc1ccc(CCNc2nc(-c3sc(N)nc3C)cs2)cc1OC,-4.4,-18.4,-0.9,43.1*,-31.0,22.5
Nc1c(C(=O)OCC2CCCO2)c2nc3ccccc3nc2n1C1CCCCC1 (stereo not given),-1.5,-0.3,-3.7,7.9,10.2,.
Cc1cc2cc3c(cc2nc1SCC(=O)Nc1nc(C)c(C)s1)OCO3,-7.3,-2.6,-4.9,-22.9,3.0,.
Cc1ccc(-c2[nH]c3ccccc3c2SCCN)cc1,-1.1,16.4,-2.1,57.0*,4.0,41.1
CCNC1=C(Cl)C(=O)c2ccccc2C1=O,5.6,-4.3,7.0,11.4,-7.0,.
SMILES,LYPLA1 counter,proCasp3 act,LYPLA2 counter,PREPL inhibitor,proCasp7 act,PREPL confirm
NCCSc1c(-c2ccccc2)[nH]c2ccccc12,-4.6,-1.5,-5.4,35.1,-6.3,.
Cc1ccc(-n2cccc2C(=S)N=P(N(C)C)(N(C)C)N(C)C)cc1,0.1,-12.6,0.5,44.3*,-20.0,37.4
COc1ccc(CC(=O)N2CCN(S(=O)(=O)c3cc(Cl)ccc3Cl)CC2)cc1,-0.2,-2.5,3.6,79.5*,6.8,17.6
Cc1c(CCC(=O)O)c(=O)oc2cc3occ(C(C)(C)C)c3cc12,-7.3,8.9,-4.2,-5.5,4.6,.
CCN1C(=O)CC(c2ccccc2)N(C2CCCC2)c2nc(Nc3ccc(C(=O)NC4CCN(C)CC4)cc3OC)ncc21 (stereo not given),.,3.4,.,47.5*,5.6,50.3*
O=C(C1=C[C@H](c2ccc(C(F)(F)F)cc2)C[C@H](OCc2ccc(CO)cc2)O1)N1CCN(Cc2ccc3c(c2)OCO3)CC1,-2.9,5.9,-4.2,45.8*,-1.2,43.9*
O=C(CSc1ccccc1)NCc1ccccn1,-0.9,1.1,-5.4,-2.8,-5.3,.
COc1ccc(Br)cc1/C=C1\Oc2ccccc2NC1=O,-2.8,4.3,-4.4,9.7,-2.2,.
O=C(C[n+]1ccc(C(=O)N/N=C/c2ccc(Cl)cc2Cl)cc1)c1ccccc1,-5.4,-12.1,0.2,45.0*,-24.3,24.2
O=C(N/N=C/c1ccc(Cl)cc1Cl)c1cccc(F)c1,-7.2,4.7,-6.0,-2.8,10.0,.
CN(CC(=O)Nc1ccc(Cl)c(C(F)(F)F)c1)C(=O)Cc1n[nH]c(=O)c2ccccc12,1.6,-3.8,6.6,56.8*,-0.1,14.6
